Assay results pooled from the literature.
Target: RAC-gamma serine/threonine-protein kinase (AKT3, Homo sapiens, UniProt Q9Y243)

With O=C(c1ccc(Nc2ncc(Cl)c(-c3ccc(Cl)s3)n2)cc1)N1CCC(N2CCCC2)CC1 the remaining binding was 100% (binding, competition with immobilised ligand; 1 µM).
CCCOc1ccc([C@H]2[C@H](C(=O)O)[C@@H](c3ccc4c(c3)OCO4)CN2CC(=O)Nc2c(CC)cccc2CC)cc1 gave a remaining binding of 82% (cell-free assay, competition with immobilised ligand; 1 µM).
For COc1ccnn2ncc(-c3ccnc(N(C)C)n3)c12, the remaining binding was 98% (binding; 1 µM).
O=C(Nc1c[nH]nc1C(=O)NC1CCNCC1)c1cc(F)cc(F)c1 has a remaining binding of 100% (binding, competition with immobilised ligand; 1 µM).
The remaining binding of C[C@@H]1CCN(c2nccc(-c3cnn4ncccc34)n2)C1 is reported as 78% (binding; 1 µM).
With O=C(c1ccc(Nc2nccc(-c3cc4ccccc4s3)n2)cc1)N1CCC(N2CCCC2)CC1 the remaining binding was 100% (binding, competition with immobilised ligand; 1 µM).
CCN1CCN(Cc2ccc(C(=O)Nc3ccc(C)c(Oc4ccc5c(c4)CC(=O)N5)c3)cc2C(F)(F)F)CC1 has a remaining binding of 89% (binding, competition with immobilised ligand; 1 µM).
The remaining binding of CN(CCCC(F)(F)F)c1nccc(-c2cnn3ncccc23)n1 is reported as 83% (binding; 1 µM).
COc1cnc(Nc2cccc(S(N)(=O)=O)c2)nc1N1CCN(c2ccccc2)CC1 has a remaining binding of 100% (binding, competition with immobilised ligand; 1 µM).
NS(=O)(=O)c1cc(NC(=O)C2(c3ccccc3Cl)CC2)ccc1Oc1cccc(Cl)c1 gave a remaining binding of 79% (cell-free assay, competition with immobilised ligand; 1 µM).
N[C@H]1CCN(c2nccc(-c3cnn4ncccc34)n2)C1 gave a remaining binding of 100% (binding; 1 µM).
With C=CC(=O)N1CCC(C(=O)NCC(=O)N2CCN(c3nc(-c4cnc(N)nc4C(F)F)nc(N4CCOCC4)n3)CC2)CC1 the remaining binding was 100% (binding, competition with immobilised ligand; 1 µM).
Cc1nc(C2CCN(C(=O)c3ccc(OC(F)(F)F)cc3N)CC2)c2ncc(N3CCN(C)CC3)cc2n1 has a remaining binding of 95% (cell-free assay, competition with immobilised ligand; 1 µM).
The remaining binding of F[C@@H]1CCN(c2nccc(-c3cnn4ncccc34)n2)C1 is reported as 93% (binding; 1 µM).
With O=C(c1ccc(Nc2ncc(Cl)c(-c3cc4ccccc4s3)n2)cc1)N1CCC(N2CCCC2)CC1 the remaining binding was 100% (binding, competition with immobilised ligand; 1 µM).
Cc1noc([C@H]2C[C@@H](c3ccc(C(F)(F)F)cc3)CN(C(=O)N3CCS(=O)(=O)C3)C2)n1 has a remaining binding of 100% (cell-free assay, competition with immobilised ligand; 1 µM).
The remaining binding of C[C@@H](c1ccc(-n2cnc3c(N)ncnc32)cc1)N1CCc2nn(C)c(Cc3ccccc3)c2C1=O is reported as 62% (binding, competition with immobilised ligand; 0.1 µM).
With CCc1ccccc1C(=O)Nc1n[nH]c2c(C)c(F)c(C3C(C#N)=C(C)N(C)C(C)=C3C#N)cc12 the remaining binding was 100% (cell-free assay, competition with immobilised ligand; 1 µM).
c1cnn2ncc(-c3ccnc(N4CCC45COC5)n3)c2c1 gave a remaining binding of 86% (binding; 1 µM).
The remaining binding of C[C@@H]1CN(c2cc(-c3n[nH]c4ccc(OC5(C)CC5)cc34)ncn2)C[C@H](C)O1 is reported as 86% (cell-free assay, competition with immobilised ligand; 0.1 µM).
The remaining binding of COc1cnc(Nc2cccc(S(N)(=O)=O)c2)nc1N1CCN(c2ccccc2)C(=O)C1 is reported as 100% (binding, competition with immobilised ligand; 1 µM).
